# Columns and labels:
# [1] = Inhibition of [Fe(2+)]/ascorbate-induced lipid peroxidation at 10e-5 M in rat brain homogenate
# [2] = Inhibition of spontaneous lipid peroxidation at 10e-5 M in rat brain homogenate
# [3] = In vitro glutathione peroxidase activity at 2*10e-7M using hydrogen peroxide, activity given in percentage of ebselen''s activity; format: functional
# [4] = In vitro glutathione peroxidase activity at 2*10e-7M using tert-butyl hydroperoxide, activity given in percentage of ebselen''s activity; format: functional
# Rattus norvegicus [5] = assay: Tested for acute anti-inflammatory activity of the antirat serum-induced edema in rats at dose of 30 mg/kg at time interval- 1 hr; format: functional
# How it was run: (§1)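 Fasted Wistar rats (200–240 g), six per group, receive drug orally in 2% gelatin. One hour later, 0.1 mL rabbit antirat serum is injected subplantar into the hind paw. Paw volume is measured by water plethysmometry at injection and at 0.5, 1, 2, 3 and 4 h. Results are percent inhibition of swelling versus vehicle-treated rats.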
# Rattus norvegicus [6] = assay: Tested for acute anti-inflammatory activity of carrageenan-induced foot edema in rats at dose of 100 mg/kg at time interval- 2 hr; format: functional
# How it was run: (§2)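 Fasted Wistar rats (200–240 g), six per group, receive drug orally in 2% gelatin. One hour later, 0.1 mL 2% carrageenan in […] is injected subplantar into the hind paw. Paw volume is measured by water plethysmometry at injection and at 0.5, 1, 2, 3 and 4 h. Results are percent inhibition of swelling versus vehicle-treated rats.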
# Rattus norvegicus [7] = assay: Tested for acute anti-inflammatory activity of carrageenan-induced foot edema in rats at dose of 3 mg/kg at time interval- 3h; format: functional
# How it was run: as §2
# Rattus norvegicus [8] = assay: Tested for acute anti-inflammatory activity of the antirat serum-induced edema in rats at dose of 3 mg/kg at time interval- 3h; format: functional
# How it was run: as §1
# Rattus norvegicus [9] = assay: Tested for acute anti-inflammatory activity of the antirat serum-induced edema in rats at dose of 3 mg/kg at time interval- 4 hr; format: functional
# How it was run: as §1
# Rattus norvegicus [10] = assay: Tested for acute anti-inflammatory activity of the antirat serum-induced edema in rats at dose of 100 mg/kg at time interval- 4 hr; format: functional
# How it was run: as §1
# Rattus norvegicus [11] = assay: Tested for acute anti-inflammatory activity of the antirat serum-induced edema in rats at dose of 30 mg/kg at time interval- 0.5 hr; format: functional
# How it was run: as §1
# Rattus norvegicus [12] = assay: Tested for acute anti-inflammatory activity of carrageenan-induced foot edema in rats at dose of 3 mg/kg at time interval- 0.5 hr; format: functional
# How it was run: as §2
# Rattus norvegicus [13] = assay: Tested for acute anti-inflammatory activity of carrageenan-induced foot edema in rats at dose of 3 mg/kg at time interval- 2 hr; format: functional
# How it was run: as §2
# Rattus norvegicus [14] = assay: Tested for acute anti-inflammatory activity of carrageenan-induced foot edema in rats at dose of 30 mg/kg at time interval- 4 hr; format: functional
# How it was run: as §2
# Rattus norvegicus [15] = assay: Tested for acute anti-inflammatory activity of the antirat serum-induced edema in rats at dose of 3 mg/kg at time interval- 1 hr; format: functional
# How it was run: as §1
# Rattus norvegicus [16] = assay: Tested for acute anti-inflammatory activity of carrageenan-induced foot edema in rats at dose of 100 mg/kg at time interval- 3h; format: functional
# How it was run: as §2
# Rattus norvegicus [17] = assay: Tested for acute anti-inflammatory activity of carrageenan-induced foot edema in rats at dose of 30 mg/kg at time interval- 0.5 hr; format: functional
# How it was run: as §2
# Rattus norvegicus [18] = assay: Tested for acute anti-inflammatory activity of carrageenan-induced foot edema in rats at dose of 100 mg/kg at time interval- 0.5 hr; format: functional
# How it was run: as §2
# Rattus norvegicus [19] = assay: Tested for acute anti-inflammatory activity of carrageenan-induced foot edema in rats at dose of 100 mg/kg at time interval- 1 hr; format: functional
# How it was run: as §2
# Rattus norvegicus [20] = assay: Tested for acute anti-inflammatory activity of the antirat serum-induced edema in rats at dose of 100 mg/kg at time interval- 0.5 hr; format: functional
# How it was run: as §1
# Rattus norvegicus [21] = assay: Tested for acute anti-inflammatory activity of the antirat serum-induced edema in rats at dose of 3 mg/kg at time interval- 2 hr; format: functional
# How it was run: as §1
# Rattus norvegicus [22] = assay: Tested for acute anti-inflammatory activity of carrageenan-induced foot edema in rats at dose of 100 mg/kg at time interval- 4 hr; format: functional
# How it was run: as §2
# Rattus norvegicus [23] = assay: Tested for acute anti-inflammatory activity of carrageenan-induced foot edema in rats at dose of 30 mg/kg at time interval- 3h; format: functional
# How it was run: as §2
# Rattus norvegicus [24] = assay: Tested for acute anti-inflammatory activity of carrageenan-induced foot edema in rats at dose of 30 mg/kg at time interval- 1 hr; format: functional
# How it was run: as §2
# Rattus norvegicus [25] = assay: Tested for acute anti-inflammatory activity of the antirat serum-induced edema in rats at dose of 100 mg/kg at time interval- 1 hr; format: functional
# How it was run: as §1
# Rattus norvegicus [26] = assay: Tested for acute anti-inflammatory activity of the antirat serum-induced edema in rats at dose of 30 mg/kg at time interval- 4 hr; format: functional
# How it was run: as §1
# Rattus norvegicus [27] = assay: Tested for acute anti-inflammatory activity of the antirat serum-induced edema in rats at dose of 3 mg/kg at time interval- 0.5 hr; format: functional
# How it was run: as §1
# Rattus norvegicus [28] = assay: Tested for acute anti-inflammatory activity of carrageenan-induced foot edema in rats at dose of 3 mg/kg at time interval- 4 hr; format: functional
# How it was run: as §2
# Rattus norvegicus [29] = assay: Tested for acute anti-inflammatory activity of carrageenan-induced foot edema in rats at dose of 30 mg/kg at time interval- 2 hr; format: functional
# How it was run: as §2
# Rattus norvegicus [30] = assay: Tested for acute anti-inflammatory activity of the antirat serum-induced edema in rats at dose of 30 mg/kg at time interval- 3h; format: functional
# How it was run: as §1
# Rattus norvegicus [31] = assay: Tested for acute anti-inflammatory activity of the antirat serum-induced edema in rats at dose of 100 mg/kg at time interval- 3h; format: functional
# How it was run: as §1
# Rattus norvegicus [32] = assay: Tested for acute anti-inflammatory activity of the antirat serum-induced edema in rats at dose of 100 mg/kg at time interval- 2 hr; format: functional
# How it was run: as §1
# Rattus norvegicus [33] = assay: Tested for acute anti-inflammatory activity of the antirat serum-induced edema in rats at dose of 30 mg/kg at time interval- 2 hr; format: functional
# How it was run: as §1
# Rattus norvegicus [34] = assay: Tested for acute anti-inflammatory activity of carrageenan-induced foot edema in rats at dose of 3 mg/kg at time interval- 1 hr; format: functional
# How it was run: as §2
structure (smiles),measurement,setting,value
O=C(c1ccc(Cl)cc1)c1ccc2[nH]c(=O)[se]c2c1,inhibition,[1],5%
same,inhibition,[2],-5%
same,GSH-Px activity,[3],0
same,GSH-Px activity,[4],0
CC(=O)c1ccc(N)c([Se][Se]c2cc(C(C)=O)ccc2N)c1,inhibition,[1],99%
same,inhibition,[2],100%
same,GSH-Px activity,[3],247
same,GSH-Px activity,[4],238
CCCC(=O)c1ccc2c(c1)[se]c(=O)n2C,inhibition,[1],-3%
same,inhibition,[2],2%
same,GSH-Px activity,[3],0
same,GSH-Px activity,[4],0
CC(=O)c1ccc2[nH]c(=O)[se]c2c1,inhibition,[1],6%
same,inhibition,[2],1%
same,GSH-Px activity,[3],0
same,GSH-Px activity,[4],12
O=c1[nH]c2ccc(Cc3ccccc3)cc2[se]1,inhibition,[1],-7%
same,inhibition,[2],-6%
same,GSH-Px activity,[3],0.7
same,GSH-Px activity,[4],-1
CNc1ccccc1[Se][Se]c1ccccc1NC,inhibition,[1],37%
same,inhibition,[2],52%
same,GSH-Px activity,[3],325
same,GSH-Px activity,[4],267
CNc1ccc(C(=O)c2ccccc2)cc1[Se][Se]c1cc(C(=O)c2ccccc2)ccc1NC,inhibition,[1],100%
same,inhibition,[2],100%
same,GSH-Px activity,[3],68
same,GSH-Px activity,[4],298
Nc1ccc(C(=O)c2ccc(Cl)cc2)cc1[Se][Se]c1cc(C(=O)c2ccc(Cl)cc2)ccc1N,inhibition,[1],100%
same,inhibition,[2],100%
same,GSH-Px activity,[3],116
same,GSH-Px activity,[4],279
Cn1c(=O)[se]c2cc(C(=O)c3ccccc3)ccc21,inhibition,[1],-3%
same,inhibition,[2],-1%
same,GSH-Px activity,[3],0
same,GSH-Px activity,[4],0
Cc1c(C)c2c(c(C)c1O)CCC(C)(C(=O)O)O2 (stereo unspecified),GSH-Px activity,[4],0
Cn1c(=O)[se]c2cc(C(=O)c3cccnc3)ccc21,inhibition,[1],1%
same,inhibition,[2],4%
same,GSH-Px activity,[3],0
same,GSH-Px activity,[4],0
Nc1ccc(C(O)c2ccccc2)cc1[Se][Se]c1cc(C(O)c2ccccc2)ccc1N (stereo unspecified),inhibition,[1],97%
same,inhibition,[2],92%
same,GSH-Px activity,[3],54
same,GSH-Px activity,[4],245
O=C(c1cccnc1)c1ccc2[nH]c(=O)[se]c2c1,inhibition,[1],-8%
same,inhibition,[2],-5%
same,GSH-Px activity,[3],0
same,GSH-Px activity,[4],0
CC(C)(Sc1cc(C(C)(C)C)c(O)c(C(C)(C)C)c1)Sc1cc(C(C)(C)C)c(O)c(C(C)(C)C)c1,GSH-Px activity,[4],0
CN(C)C(=O)Nc1ccccc1[Se][Se]c1ccccc1NC(=O)N(C)C,inhibition,[1],97%
same,inhibition,[2],96%
same,GSH-Px activity,[3],236
same,GSH-Px activity,[4],178
CN(C)C(=O)Nc1ccc(C(=O)c2ccccc2)cc1[Se][Se]c1cc(C(=O)c2ccccc2)ccc1NC(=O)N(C)C,inhibition,[1],99%
same,inhibition,[2],98%
same,GSH-Px activity,[3],212
same,GSH-Px activity,[4],212
CCCC(=O)c1ccc2[nH]c(=O)[se]c2c1,inhibition,[1],-2%
same,inhibition,[2],-3%
same,GSH-Px activity,[3],0
same,GSH-Px activity,[4],0
Nc1ccc(Cc2ccccc2)cc1[Se][Se]c1cc(Cc2ccccc2)ccc1N,inhibition,[1],97%
same,inhibition,[2],91%
same,GSH-Px activity,[3],227
same,GSH-Px activity,[4],242
O=c1[nH]c2ccc(C(O)c3ccccc3)cc2[se]1 (stereo unspecified),inhibition,[1],-1%
same,inhibition,[2],-1%
same,GSH-Px activity,[3],0
same,GSH-Px activity,[4],10
O=c1c2ccccc2[se]n1-c1ccccc1 [EBSELEN],inhibition in vivo at 30 mg/kg,Rattus norvegicus [5],-3.8%
same,inhibition in vivo at 100 mg/kg,Rattus norvegicus [6],18.4%
same,inhibition in vivo at 3 mg/kg,Rattus norvegicus [7],21.4%
same,inhibition in vivo at 3 mg/kg,Rattus norvegicus [8],-6.6%
same,inhibition in vivo at 3 mg/kg,Rattus norvegicus [9],-2.6%
same,inhibition in vivo at 100 mg/kg,Rattus norvegicus [10],16.3%
same,inhibition in vivo at 30 mg/kg,Rattus norvegicus [11],-19.6%
same,inhibition in vivo at 3 mg/kg,Rattus norvegicus [12],-63.5%
same,inhibition in vivo at 3 mg/kg,Rattus norvegicus [13],30.3%
same,GSH-Px activity,[3],100
same,inhibition in vivo at 30 mg/kg,Rattus norvegicus [14],-7.5%
same,inhibition in vivo at 3 mg/kg,Rattus norvegicus [15],2.3%
same,inhibition in vivo at 100 mg/kg,Rattus norvegicus [16],13.7%
same,inhibition in vivo at 30 mg/kg,Rattus norvegicus [17],-54%
same,inhibition in vivo at 100 mg/kg,Rattus norvegicus [18],-93.6%
same,inhibition in vivo at 100 mg/kg,Rattus norvegicus [19],26.9%
same,inhibition in vivo at 100 mg/kg,Rattus norvegicus [20],4.9%
same,inhibition in vivo at 3 mg/kg,Rattus norvegicus [21],-1.1%
same,inhibition in vivo at 100 mg/kg,Rattus norvegicus [22],0.6%
same,inhibition in vivo at 30 mg/kg,Rattus norvegicus [23],-4.1%
same,inhibition in vivo at 30 mg/kg,Rattus norvegicus [24],47.5%
same,inhibition in vivo at 100 mg/kg,Rattus norvegicus [25],15.9%
same,inhibition in vivo at 30 mg/kg,Rattus norvegicus [26],7.9%
same,inhibition in vivo at 3 mg/kg,Rattus norvegicus [27],-9.8%
same,inhibition in vivo at 3 mg/kg,Rattus norvegicus [28],13.5%
same,GSH-Px activity,[4],100
same,inhibition in vivo at 30 mg/kg,Rattus norvegicus [29],10.2%
same,inhibition in vivo at 30 mg/kg,Rattus norvegicus [30],3.7%
same,inhibition in vivo at 100 mg/kg,Rattus norvegicus [31],16.7%
same,inhibition in vivo at 100 mg/kg,Rattus norvegicus [32],22%
same,inhibition in vivo at 30 mg/kg,Rattus norvegicus [33],8.2%
same,inhibition in vivo at 3 mg/kg,Rattus norvegicus [34],29.1%
Cn1c(=O)[se]c2cc(C(=O)c3ccc(Cl)cc3)ccc21,inhibition,[1],2%
same,inhibition,[2],-3%
same,GSH-Px activity,[3],0
same,GSH-Px activity,[4],0
